Assay results taken from ChEMBL document CHEMBL4425193 (Bioorg Med Chem, 2016).
The source made the active and inactive calls. The calls are words filed in the database; no cut-off is given here. Positions of bridges follow the written chain, without caps; N, C: chain ends. Non-standard residues stand in square brackets, D forms with d. Residues, ends and D or L forms follow the SMILES beside them. Chains are numbered I, II in the order given. ξ: configuration not given here. Gly(N-piperonyl) = O=C(O)CNCc1ccc2c(c1)OCO2; N(4-MeOBn)Gly = COc1ccc(CNCC(=O)O)cc1; Nrpe = C[C@@H](NCC(=O)O)c1ccccc1; Nlys = NCCCCNCC(=O)O; ξK = NCCCCC(N)C(=O)O

Experiments:
[1] = Displacement of FITC-labeled PPS1D1 from lipid phosphatidylserine assessed as remaining fluorescence at 1 uM incubated for 1 hr by ELISA-like competitive binding assay
Procedure, shortened: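 Lipid PS in hexane (10 μg/ml) was coated into wells and dried at room temperature. Wells were blocked with 1% BSA/PBS for 1 h, then saturated with 200 nM FITC-PPS1D1 in blocking buffer for 1 h at room temperature and washed. Competitor at 1 μM was added for 1 h. After PBS washes, remaining fluorescence was read at 520 nm.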

[2] = test system: HCC4017; experiment: Cytotoxicity against human HCC4017 cells at 0.1 to 100 uM after 1 day by MTS assay; assay type: functional, cell-based
Procedure, shortened: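 HCC4017 lung cancer cells were seeded in clear-bottom 96-well plates. On day 2 they were exposed to compound in RPMI with 10% FBS containing 3% BSA, at eight graded concentrations from 0.1 μM to 100 μM, each in triplicate. On day 3 MTS reagent was added and absorbance was read at 490 nm.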

[3] = test system: HCC4017; experiment: Cytotoxicity against human HCC4017 cells at 30 uM after 1 day by MTS assay
[4] = test system: HCC4017; experiment: Cytotoxicity against human HCC4017 cells at 30 uM after 1 day by MTS assay; assay type: functional, cell-based
Procedure, shortened: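 HCC4017 cells were plated in 96-well format. On the second day compound was added in RPMI/10% FBS with 3% BSA, and each concentration was run in triplicate. MTS reagent was added on day 3 and absorbance was read at 490 nm. The absorbance values at the 30 μM treatment were taken for this readout.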

[5] = test system: HCC4017; experiment: Cytotoxicity against human HCC4017 cells after 1 day by MTS assay; assay type: functional, cell-based; conditions: HCC4017, 24 h
[6] = test system: NCI-H460; experiment: Cytotoxicity against human H460 cells after 1 day by MTS assay; assay type: functional, cell-based; conditions: NCI-H460, 24 h

Row | Structure (SMILES) | inhibition [1] | Activity [2] | Activity [3] | Activity [4] | IC50 [5] | IC50 [6]
1 | C=CCNCC(=O)N(CCOC)CC(=O)N(CC=C)CC(=O)N(CCOC)CC(=O)N(CC=C)CC(=O)NCC(=O)N[C@H](CCCCN)C(=O)N[C@@H](CCSC)C(=O)NCCCCC(NC(=O)[C@H](CCSC)NC(=O)[C@@H](CCCCN)NC(=O)CNC(=O)CN(CC=C)C(=O)CN(CCOC)C(=O)CN(CC=C)C(=O)CN(CCOC)C(=O)CNCC=C)C(N)=O (stereo partly drawn) | inactive | inactive | inactive | inactive | – | –
2 | COc1ccc(CN(CC(=O)N(CCCCN)CC(=O)N[C@@H](CCCCN)C(=O)N[C@H](CCCCN)C(=O)N[C@@H](CCSC)C(=O)NCCCCC(NC(=O)[C@H](CCSC)NC(=O)[C@@H](CCCCN)NC(=O)[C@H](CCCCN)NC(=O)CN(CCCCN)C(=O)CN(Cc2ccc(OC)cc2)C(=O)CN(C(=O)CN(Cc2ccc3c(c2)OCO3)C(=O)CN[C@H](C)c2ccccc2)[C@H](C)c2ccccc2)C(N)=O)C(=O)CN(C(=O)CN(Cc2ccc3c(c2)OCO3)C(=O)CN[C@H](C)c2ccccc2)[C@H](C)c2ccccc2)cc1 (stereo partly drawn) | Active | Active | Active | Active | 5 to 10 µM | 5 to 10 µM
3 | C=CCN(CC(=O)N[C@@H](CCCCN)C(=O)N[C@H](CCCCN)C(=O)N[C@@H](CCSC)C(=O)NCCCCC(NC(=O)[C@H](CCSC)NC(=O)[C@@H](CCCCN)NC(=O)[C@H](CCCCN)NC(=O)CN(CC=C)C(=O)CN(Cc1ccc(OC)cc1)C(=O)CN(C(=O)CN(Cc1ccc2c(c1)OCO2)C(=O)CN[C@H](C)c1ccccc1)[C@H](C)c1ccccc1)C(N)=O)C(=O)CN(Cc1ccc(OC)cc1)C(=O)CN(C(=O)CN(Cc1ccc2c(c1)OCO2)C(=O)CN[C@H](C)c1ccccc1)[C@H](C)c1ccccc1 (stereo partly drawn) | – | Active | – | – | – | –
4 | COc1ccc(CN(CC(=O)N(CCCCN)CC(=O)N[C@@H](CCCCN)C(=O)N[C@H](CCCCN)C(=O)N[C@@H](CCSC)C(=O)NCCCCC(NC(=O)[C@H](CCSC)NC(=O)[C@@H](CCCCN)NC(=O)[C@H](CCCCN)NC(=O)CN(CCCCN)C(=O)CN(Cc2ccc(OC)cc2)C(=O)CN(C)C(=O)CN(Cc2ccc3c(c2)OCO3)C(=O)CN[C@H](C)c2ccccc2)C(N)=O)C(=O)CN(C)C(=O)CN(Cc2ccc3c(c2)OCO3)C(=O)CN[C@H](C)c2ccccc2)cc1 (stereo partly drawn) | inactive | – | inactive | inactive | – | –
5 | CSCC[C@H](NC(=O)[C@@H](CCCCN)NC(=O)[C@H](CCCCN)NC(=O)CN(CCCCN)C(=O)CN(C)C(=O)CN(C(=O)CN(Cc1ccc2c(c1)OCO2)C(=O)CN[C@H](C)c1ccccc1)[C@H](C)c1ccccc1)C(=O)NCCCCC(NC(=O)[C@H](CCSC)NC(=O)[C@@H](CCCCN)NC(=O)[C@H](CCCCN)NC(=O)CN(CCCCN)C(=O)CN(C)C(=O)CN(C(=O)CN(Cc1ccc2c(c1)OCO2)C(=O)CN[C@H](C)c1ccccc1)[C@H](C)c1ccccc1)C(N)=O (stereo partly drawn) | inactive | – | inactive | inactive | – | –
6 | COc1ccc(CN(CC(=O)N(CCCCN)CC(=O)N[C@@H](CCCCN)C(=O)N[C@@H](C)C(=O)N[C@@H](CCSC)C(=O)NCCCCC(NC(=O)[C@H](CCSC)NC(=O)[C@H](C)NC(=O)[C@H](CCCCN)NC(=O)CN(CCCCN)C(=O)CN(Cc2ccc(OC)cc2)C(=O)CN(C(=O)CN(Cc2ccc3c(c2)OCO3)C(=O)CN[C@H](C)c2ccccc2)[C@H](C)c2ccccc2)C(N)=O)C(=O)CN(C(=O)CN(Cc2ccc3c(c2)OCO3)C(=O)CN[C@H](C)c2ccccc2)[C@H](C)c2ccccc2)cc1 (stereo partly drawn) (I: H-[Nrpe][Gly(N-piperonyl)][Nrpe][N(4-MeOBn)Gly][Nlys]KAM[ξK]-NH2 / II: H-[Nrpe][Gly(N-piperonyl)][Nrpe][N(4-MeOBn)Gly][Nlys]KAM; amide I:9-II:C) | inactive | – | inactive | inactive | – | –
7 | COc1ccc(CN(CC(=O)N(CCCCN)CC(=O)N[C@@H](CCCCN)C(=O)N[C@H](CCCCN)C(=O)N[C@@H](C)C(=O)NCCCCC(NC(=O)[C@H](C)NC(=O)[C@@H](CCCCN)NC(=O)[C@H](CCCCN)NC(=O)CN(CCCCN)C(=O)CN(Cc2ccc(OC)cc2)C(=O)CN(C(=O)CN(Cc2ccc3c(c2)OCO3)C(=O)CN[C@H](C)c2ccccc2)[C@H](C)c2ccccc2)C(N)=O)C(=O)CN(C(=O)CN(Cc2ccc3c(c2)OCO3)C(=O)CN[C@H](C)c2ccccc2)[C@H](C)c2ccccc2)cc1 (stereo partly drawn) | – | – | Active | Active | – | –
8 | COc1ccc(CN(CC(=O)N(CCCCN)CC(=O)N[C@@H](CCCCN)C(=O)N[C@H](CCCCN)C(=O)N[C@@H](CCSC)C(=O)NCCCCC(NC(=O)[C@H](CCSC)NC(=O)[C@@H](CCCCN)NC(=O)[C@H](CCCCN)NC(=O)CN(CCCCN)C(=O)CN(Cc2ccc(OC)cc2)C(=O)CN(C(=O)CNCc2ccc3c(c2)OCO3)[C@H](C)c2ccccc2)C(N)=O)C(=O)CN(C(=O)CNCc2ccc3c(c2)OCO3)[C@H](C)c2ccccc2)cc1 (stereo partly drawn) | inactive | inactive | – | – | – | –
9 | CSCC[C@H](NC(=O)[C@@H](CCCCN)NC(=O)[C@H](CCCCN)NC(=O)CNCCCCN)C(=O)NCCCCC(NC(=O)[C@H](CCSC)NC(=O)[C@@H](CCCCN)NC(=O)[C@H](CCCCN)NC(=O)CNCCCCN)C(N)=O (stereo partly drawn) | inactive | inactive | – | – | – | –
10 | COc1ccc(CNCC(=O)N(CCCCN)CC(=O)N[C@@H](CCCCN)C(=O)N[C@H](CCCCN)C(=O)N[C@@H](CCSC)C(=O)NCCCCC(NC(=O)[C@H](CCSC)NC(=O)[C@@H](CCCCN)NC(=O)[C@H](CCCCN)NC(=O)CN(CCCCN)C(=O)CNCc2ccc(OC)cc2)C(N)=O)cc1 (stereo partly drawn) | inactive | inactive | – | – | – | –
11 | COc1ccc(CN(CC(=O)N(CCCCN)CC(=O)N[C@@H](CCCCN)C(=O)N[C@H](CCCCN)C(=O)N[C@@H](CCSC)C(=O)NCCCCC(NC(=O)[C@H](CCSC)NC(=O)[C@@H](CCCCN)NC(=O)[C@H](CCCCN)NC(=O)CN(CCCCN)C(=O)CN(Cc2ccc(OC)cc2)C(=O)CN[C@H](C)c2ccccc2)C(N)=O)C(=O)CN[C@H](C)c2ccccc2)cc1 (stereo partly drawn) | inactive | inactive | – | – | – | –
12 | COCCN(CC(=O)N[C@@H](CCCCN)C(=O)N[C@H](CCCCN)C(=O)N[C@@H](CCSC)C(=O)NCCCCC(NC(=O)[C@H](CCSC)NC(=O)[C@@H](CCCCN)NC(=O)[C@H](CCCCN)NC(=O)CN(CCOC)C(=O)CN(Cc1ccc(OC)cc1)C(=O)CN(C(=O)CN(Cc1ccc2c(c1)OCO2)C(=O)CN[C@H](C)c1ccccc1)[C@H](C)c1ccccc1)C(N)=O)C(=O)CN(Cc1ccc(OC)cc1)C(=O)CN(C(=O)CN(Cc1ccc2c(c1)OCO2)C(=O)CN[C@H](C)c1ccccc1)[C@H](C)c1ccccc1 (stereo partly drawn) | – | Active | – | – | – | –
13 | CSCC[C@H](NC(=O)[C@@H](CCCCN)NC(=O)[C@@H](N)CCCCN)C(=O)NCCCCC(NC(=O)[C@H](CCSC)NC(=O)[C@@H](CCCCN)NC(=O)[C@@H](N)CCCCN)C(N)=O (stereo partly drawn) | inactive | inactive | – | – | – | –
